Screening results: PubChem BioAssay, Broad Institute
Rows were chosen to be rich in hits. Some 2.3% of all compounds tested hit in one or more screens of this group.
DENV2 CPE rescue – protects cells from dengue virus 2 cytopathic effect; DENV2-infected cells, cytopathic effect rescue, plate reader; CPE inhibition, % at 9.99 µM; 350,000 compounds, 1.7% hits; AID 651640; in the data active = CPE inhibition above about 20%, passing the limit was not always enough; inconclusive = no clear call, values can overlap the other calls; tested in BHK-21 cells;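 note: 0% = median of neutral control wells and 100% = median of positive control wells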
F508del corr – CFTR F508del correction in bronchial cells. CFBE cells, YFP halide quenching; stimulated with forskolin plus potentiator P3; % fluorescence drop versus neutral controls. activity (quench increase), % at 7.58 µM. 350,000 compounds, 0.36% hits. AID 720511;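 active = mean added fluorescence quench of at least 8% versus neutral control, with both replicates also reaching 8%; inconclusive = only one of the mean or replicate conditions met; inactive = mean below 8% and not both replicates reaching 8%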;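 note: cells transiently co-express mutant CFTR-F508del with the halide-sensitive YFP; corrector assay measuring rescue of mutant channel to the surface after 24 h compound exposure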
C2C12 statin – suppression of simvastatin myotoxicity; rescue of ATP level, % at 7.49 µM; 330,000 compounds, 0.78% hits; C2C12 myotubes + simvastatin, ATP luminescence, 48 h; scaled: DMSO 0, geranylgeraniol control 100;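 active = mean ATP rescue above about 67%, or every replicate alone reaching that limit, limit read from the data, passing the limit was not always enough; inconclusive = no clear call, values can overlap the other calls; inactive = mean under the limit and some replicate under it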;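 note: myotubes were challenged with 10 µM simvastatin during compound exposure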
Cneo AK release – Cryptococcus neoformans lysis via adenylate kinase release; C. neoformans lysis, adenylate kinase release luminescence, 4 h; normalised: neutral wells 0, clomiphene wells 100; lysis activity, % at 15 µM; 360,000 compounds, 0.2% hits; AID 651654;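 active = mean lysis activity across replicates of at least 80%, whatever share of replicates individually reach that level; inactive = mean lysis activity below 80%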
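Test system: log-phase Cryptococcus neoformans yeast cells. Input: 5 × 10^6 yeast cells/mL. Medium: fresh YPD growth medium. Doses: single dose. Incubation: static 4 h at 37 °C with compound, 1 h detection. Measured by: luminescent adenylate kinase detection reagent. Read-out: signal increase indicating cell lysis. Benchmarks: Clomiphene.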
ERp5 block – blocks human ERp5 reductase activity on insulin. 350,000 compounds, 0.05% hits. Q15084. ERp5 insulin aggregation, absorbance 650 nm, 90 min. inhibition, % at 9.99 µM;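 active = mean replicate inhibition above about 25%, with every replicate also reaching it, limit read from the data, passing the limit was not always enough; inconclusive = only one of those two criteria met; inactive = neither criterion met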
Target sequence (Q15084 whole entry, looked up): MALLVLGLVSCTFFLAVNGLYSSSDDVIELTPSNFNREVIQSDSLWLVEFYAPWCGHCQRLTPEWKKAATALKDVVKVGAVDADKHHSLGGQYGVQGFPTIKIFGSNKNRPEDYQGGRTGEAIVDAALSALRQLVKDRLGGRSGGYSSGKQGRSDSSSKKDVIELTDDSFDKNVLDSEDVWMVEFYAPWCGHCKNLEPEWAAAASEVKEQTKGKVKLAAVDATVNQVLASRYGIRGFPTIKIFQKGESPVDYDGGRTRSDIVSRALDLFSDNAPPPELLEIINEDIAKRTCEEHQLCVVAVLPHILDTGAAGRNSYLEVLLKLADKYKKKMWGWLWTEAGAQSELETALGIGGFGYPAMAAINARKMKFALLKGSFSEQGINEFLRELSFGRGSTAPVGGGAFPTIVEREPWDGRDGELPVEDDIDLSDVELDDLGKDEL
PDI turbidity – inhibitors of human protein disulfide isomerase | AID 588391 | PDI insulin aggregation turbidity, A650, 90 min | 350,000 compounds, 0.052% hits | inhibition, % at 10 µM | P07237;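 active = mean inhibition across replicates of 30% or more, whatever share of single replicates reach that level; inconclusive = mean inhibition below 30% while every single replicate reaches 30%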
Active calls of the source: *; ? = inconclusive; nt = not tested or not shown.

SMILES | DENV2 CPE rescue | F508del corr | C2C12 statin | Cneo AK release | ERp5 block | PDI turbidity
C[C@H](CO)N1C[C@H](C)[C@H](CN(C)C(=O)Nc2cc(F)ccc2F)Oc2cc(C#CC3CC3)ccc2S1(=O)=O | nt | 3 | 75* | nt | nt | nt
C[C@@H]1CN([C@H](C)CO)C(=O)c2cc(N(C)C)ccc2O[C@H]1CN(C)Cc1ccc2c(c1)OCO2 | -9 | 0 | 1 | -5 | 4 | nt
N#C[C@@H]1[C@@H](c2ccc(-c3cccc(F)c3)cc2)[C@H](CO)N1C(=O)NC1CCCC1 | -16 | 1 | 108* | -3 | 3 | nt
CC(C)CN1CCCC(N2CCN(c3cccc(Cl)c3)CC2)C1 (stereo not given) | 27* | 0 | 5 | -1 | -3 | -1
CCCC(=O)Nc1ccc2c(c1)C(=O)N(C)C[C@@H](OC)[C@H](C)CN(C(=O)c1ccccc1F)[C@@H](C)CO2 | 44* | -2 | -12 | 0 | 2 | nt
CCN(C(=O)c1ccc2c(SCC(=O)O)c3c(nc2c1)CCC3)c1cc(Cl)ccc1OC | 50* | -5 | -1 | -1 | 0 | -2
Cc1noc(C)c1NC(=O)Nc1ccc2c(c1)C(=O)N([C@H](C)CO)C[C@H](C)[C@@H](CN(C)C(=O)Nc1ccc(C(F)(F)F)cc1)OCCCC[C@@H](C)O2 | -3 | -2 | 0 | -2 | -5 | nt
Nc1ccn([C@@H]2O[C@H](C(=O)NCCc3ccc(F)cc3)[C@@H](O)[C@H]2O)c(=O)n1 | 87* | -1 | -6 | 1 | 2 | nt
Cc1cc(OCC(=O)N2CCC(C(N)=O)CC2)c2c(C)cc(=O)oc2c1 | -6 | 4 | -4 | -3 | 7 | nt
COc1ccccc1NC(=O)N1CCCCN2[C@H](CO)[C@@H](c3ccc(C#CC4CC4)cc3)[C@H]2C1 | -6 | 3 | nt | nt | 2 | nt
COc1ccc(S(=O)(=O)N(C)C[C@H]2Oc3c(NC(=O)Nc4ccc5c(c4)OCO5)cccc3C(=O)N([C@H](C)CO)C[C@H]2C)cc1 | 15 | 0 | nt | -2 | 7 | nt
CCC(=O)Nc1ccc2c(c1)OC[C@H](C)N(C(=O)c1ccccc1F)C[C@H](C)[C@@H](OC)CN(C)C2=O | 22* | nt | -1 | 3 | 8 | nt
CCSc1nc2c(c(=O)[nH]c(=O)n2C)n1C | nt | nt | -3 | 0 | nt | 11
O=C1C/C(=C/NCc2ccccc2)C(=O)N1 | nt | nt | 95* | -4 | nt | 8
CCOC(=O)c1ccc(S(=O)(=O)N2CCC(N3CCCCC3)CC2)cc1 | 32* | -3 | 1 | 5 | 1 | nt
CSc1nnc([C@H](Cc2c[nH]c3ccccc23)NC(=O)OC(C)(C)C)o1 | -4 | 0 | 3 | nt | -8 | 28
COc1ccc(CN(C)C[C@@H]2OCCCC[C@@H](C)Oc3ccc(NC(=O)Cc4ccccc4)cc3C(=O)N([C@@H](C)CO)C[C@@H]2C)cc1 | 8 | 1 | nt | 12 | nt | nt
CN1c2ccc(-c3ccccc3F)cc2[C@@H]2[C@@H](CCN2S(=O)(=O)c2ccc(F)cc2)[C@@H]1CO | 53* | 3 | -21 | -1 | 0 | nt
O=S(c1ccc2ccccc2c1)c1cnns1 (stereo not given) | nt | nt | 124* | -3 | nt | -5
C[C@@H]1CCCCO[C@H](CN(C)Cc2ccc(Cl)c(Cl)c2)[C@H](C)CN([C@@H](C)CO)C(=O)c2cc(NC(=O)c3ccccc3)ccc2O1 | 82* | -1 | nt | 1 | 1 | nt
Cn1c(=O)c2[nH]c(CCCCc3nc4ccccc4[nH]3)nc2n(C)c1=O | 47* | -4 | 0 | nt | -2 | -1
C[C@@H]1CN([C@@H](C)CO)C(=O)Cc2cc(NC(=O)Nc3cccc4ccccc34)ccc2O[C@H]1CN(C)Cc1ccccc1 | 20* | 2 | 27 | 2 | 6 | nt
CNC(=O)C[C@H]1CC[C@@H]2[C@H](COC[C@@H](O)CN2C(=O)Nc2cccc(OC)c2)O1 | 7 | -2 | -5 | 4 | 3 | nt
